The sample as a whole holds a higher share of hits than the screen did.
KDM4C inh – inhibitors of human demethylase GASC-1 KDM4C. 96,000 compounds, 0.15% hits. AID 720574. inhibition, % at 12.5 µM. GST-KDM4C 2-372, H3K9me3 peptide, LANCE TR-FRET. Q9H3R0;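 active means mean replicate inhibition above about 25%, with at least 55% of replicates also reaching it, limit read from the data, passing the limit was not always enough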
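Test system: N-terminal GST-fused human GASC-1 (KDM4C) fragment, residues 2-372; quantity: GASC-1 enzyme at 10 nM final in reaction; dosing: single dose; schedule: 30 min demethylation and 1 h detection at room temperature; signal: LANCE TR-FRET, excitation 340 nm, emissions 618 and 671 nm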
IDH1 R132H inh – IDH1 R132H (human) inhibition; O75874; IDH1 R132H reductase, diaphorase/resazurin fluorescence, 60 min; inhibition, % at 10 µM; 70,000 compounds, 0.18% hits; AID 624101; in the data active means inhibition above about 34%;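 further: 0% = DMSO and 100% = no enzyme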
Target sequence (O75874 whole entry R132H): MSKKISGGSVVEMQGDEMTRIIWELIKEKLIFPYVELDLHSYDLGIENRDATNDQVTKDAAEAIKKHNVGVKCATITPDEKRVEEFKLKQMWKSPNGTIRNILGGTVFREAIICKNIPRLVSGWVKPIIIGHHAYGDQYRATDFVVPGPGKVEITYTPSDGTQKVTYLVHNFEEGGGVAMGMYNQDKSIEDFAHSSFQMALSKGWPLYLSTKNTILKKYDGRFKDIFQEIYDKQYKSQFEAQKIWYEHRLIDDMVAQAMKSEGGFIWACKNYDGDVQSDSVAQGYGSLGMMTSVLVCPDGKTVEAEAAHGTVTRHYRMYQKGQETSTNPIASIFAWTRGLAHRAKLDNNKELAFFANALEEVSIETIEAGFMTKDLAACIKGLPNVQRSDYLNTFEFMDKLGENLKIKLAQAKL
T cruzi growth-1 – T. cruzi proliferation inhibition | T. cruzi beta-gal in NIH3T3, GalScreen luminescence, 90 h | inhibition, % at 8.34 µM | 77,000 compounds, 5.9% hits | AID 624255;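 active means mean inhibition above about 93%, with at least 55% of replicates each passing it, limit read from the data, passing the limit was not always enough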
T cruzi growth-2 – Trypanosoma cruzi proliferation inhibition; inhibition, % at 8.35 µM; shares compounds with T cruzi growth-1; AID 651739; 5,600 compounds, 72% hits; T. cruzi beta-gal in NIH3T3, GalScreen luminescence, 90 h;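 active means mean replicate inhibition above about 95% and at least 55% of replicates individually reaching it, limit read from the data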
T cruzi growth-3 – Trypanosoma cruzi proliferation inhibition; shares compounds with T cruzi growth-1; T. cruzi beta-gal in NIH3T3, GalScreen luminescence, 90 h; inhibition, % at 2.09 µM; 5,600 compounds, 21% hits;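 active means mean inhibition above about 95%, with at least 55% of replicates also reaching it, limit read from the data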;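 further: plate controls were neutral control median for no effect and positive control median for full effect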
3T3 cytotox – kills mouse NIH/3T3 fibroblasts; shares compounds with T cruzi growth-1; NIH/3T3 viability, CellTiter-Glo ATP luminescence, 90 h; cytotoxicity (signal decrease), % at 8.35 µM; 5,600 compounds, 14% hits; AID 651742;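 active means mean signal decrease across replicates above about 35% based on untreated-well scatter, with enough replicates individually passing, limit read from the data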;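 further: 0% = median of neutral control wells and 100% = median of positive control wells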
NIH3T3 tox 2 – cytotoxicity in mouse NIH/3T3 fibroblasts | shares compounds with T cruzi growth-1 | NIH/3T3 viability, CellTiter-Glo ATP luminescence, 90 h | inhibition, % at 24.9 µM | 5,600 compounds, 56% hits | AID 651744;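 active means mean loss of cell viability signal at or above a set limit, and enough replicates individually reaching it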;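 further: 0% = median of neutral control wells and 100% = median of positive control wells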
Active calls of the source: *; ? = inconclusive; nt = no result given.

SMILES | KDM4C inh | IDH1 R132H inh | T cruzi growth-1 | T cruzi growth-2 | T cruzi growth-3 | 3T3 cytotox | NIH3T3 tox 2
C[C@H](CO)N1C[C@H](C)[C@H](CN(C)C(=O)c2ccc3c(c2)OCO3)Oc2cc(-c3ccccc3)ccc2S1(=O)=O | -1 | 0 | nt | nt | nt | nt | nt
C[C@@H]1CCCCO[C@H](CN(C)C(=O)C2CCCCC2)[C@@H](C)CN([C@H](C)CO)C(=O)c2cc(NC(=O)Nc3ccc(F)cc3)ccc2O1 | -1 | 1 | 7 | nt | nt | nt | nt
CCc1cccc(C)c1NC(=O)CN(C)S(=O)(=O)c1ccccc1 | nt | -1 | nt | nt | nt | nt | nt
CCCCCCCCC[C@@H](O)CC(=O)CCc1ccc(O)c(OC)c1 | nt | 0 | nt | nt | nt | nt | nt
C[C@@H]1CCCCO[C@@H](CN(C)CC2CC2)[C@H](C)CN([C@H](C)CO)C(=O)c2cc(NC(=O)Nc3ccc(C(F)(F)F)cc3)ccc2O1 | 0 | 4 | 53 | nt | nt | nt | nt
C[C@H]1CN([C@@H](C)CO)C(=O)Cc2cc(NC(=O)Cc3ccccc3)ccc2O[C@@H]1CN(C)Cc1ccc2c(c1)OCO2 | 2 | 0 | 102* | 108* | 21 | 11 | 3
CCCC#Cc1ccc2c(c1)O[C@@H](CN(C)Cc1ccccn1)[C@@H](C)CN([C@@H](C)CO)S2(=O)=O | 3 | -2 | 74 | nt | nt | nt | nt
C[C@H]1CCCCO[C@H](CN(C)C(=O)Cc2ccccc2)[C@@H](C)CN([C@@H](C)CO)C(=O)c2cc(NC(=O)NC3CCCCC3)ccc2O1 | -2 | -2 | 76 | nt | nt | nt | nt
C[C@@H]1CCCCO[C@@H](CN(C)C(=O)Nc2cccc3ccccc23)[C@H](C)CN([C@H](C)CO)C(=O)c2cc(NS(=O)(=O)c3ccccc3)ccc2O1 | -2 | nt | nt | nt | nt | nt | nt
O=C(C[C@@H]1CC[C@@H]2[C@H](COC[C@H](O)CN2Cc2ccc3c(c2)OCO3)O1)Nc1ccc(-c2ccccc2)cc1 | 1 | nt | 115* | 99* | 99* | 16 | 30*
C[C@@H]1CN([C@@H](C)CO)S(=O)(=O)c2ccc(-c3ccc(F)cc3)cc2O[C@H]1CN(C)C(=O)C1CCCCC1 | -3 | nt | 105* | 101* | 73 | 52* | 47*
COc1ccc(NC(=O)c2ccco2)cc1NC(=S)NC(=O)c1ccc(-c2cccc(Cl)c2)o1 | nt | 0 | nt | nt | nt | nt | nt
C[C@H](CO)N1C[C@H](C)[C@H](CN(C)Cc2ccc(Oc3ccccc3)cc2)Oc2c(NC(=O)Nc3cccc4ccccc34)cccc2C1=O | -5 | -1 | 98* | 99* | 109* | 19 | ?
C[C@H](CO)N1C[C@H](C)[C@@H](CN(C)C(=O)Nc2ccc(C(F)(F)F)cc2)Oc2ncc(C3=CCCC3)cc2C1=O | 1 | nt | 102* | 103* | 52 | 18 | 74*
Cc1ccc(-c2ccc3c(c2)O[C@@H](CN(C)C(=O)C2CCC2)[C@H](C)CN([C@@H](C)CO)S3(=O)=O)cc1 | 23 | nt | 70 | nt | nt | nt | nt
C[C@H](CO)N1C[C@H](C)[C@@H](CN(C)C(=O)C2CCCCC2)Oc2cc(C3=CCCCC3)ccc2S1(=O)=O | -2 | nt | 113* | 110* | 48 | 5 | 105*
Cc1ccc(C)c(NC(=O)C(C)N(c2ccc(Cl)cc2)S(C)(=O)=O)c1 (configuration not stated) | nt | 0 | nt | nt | nt | nt | nt
CSc1ccccc1NC(=O)C(C)N(c1ccc(C)cc1)S(C)(=O)=O (configuration not stated) | nt | 0 | nt | nt | nt | nt | nt
Cc1cc(O)c(Cc2c(O)cc(C)oc2=O)c(=O)o1 | nt | 0 | nt | nt | nt | nt | nt
C[C@H]1CN([C@@H](C)CO)C(=O)c2cccc(NC(=O)C3CCOCC3)c2O[C@H]1CN(C)C(=O)Nc1cccc2ccccc12 | 4 | -1 | 6 | nt | nt | nt | nt
C[C@@H]1CN([C@H](C)CO)C(=O)c2cccc(NC(=O)Nc3ccc(C(F)(F)F)cc3)c2O[C@@H]1CN(C)Cc1ccc(-c2ccccc2)cc1 | -3 | 0 | ? | 110* | 74 | 14 | 103*
Cc1nn(Cc2ccc(F)cc2)c(C)c1NC(=O)c1cc(-c2cccnc2)nc2c(Cl)cccc12 | nt | 0 | nt | nt | nt | nt | nt

Screening results from PubChem.
